# Screens (PubChem BioAssay)
# Compounds with a hit are over-represented: about 1.5% of the library has one in this group of screens.
# CASP6 VEID inh – caspase-6 (human) enzyme inhibition | P55212 | purified caspase-6, Z-VEID-R110 cleavage fluorescence | inhibition, % at 12.5 µM | hit rate 0.53% among 350,000 | AID 686996;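 active = mean inhibition across replicates at least about 35%, with every replicate also reaching that limit, limit read from the data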;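 note: 0% = median of neutral control wells and 100% = no fluorescence left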
# Target sequence (P55212 24-179 limits assumed): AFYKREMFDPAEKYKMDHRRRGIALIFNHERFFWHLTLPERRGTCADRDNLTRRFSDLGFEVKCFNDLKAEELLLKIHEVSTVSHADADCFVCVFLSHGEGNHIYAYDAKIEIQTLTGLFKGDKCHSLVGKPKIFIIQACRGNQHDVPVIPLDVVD
# Target sequence (P55212 194-293 limits assumed): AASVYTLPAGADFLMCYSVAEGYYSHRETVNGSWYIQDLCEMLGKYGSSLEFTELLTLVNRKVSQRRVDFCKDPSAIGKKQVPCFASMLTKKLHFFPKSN
# DNMT1 inh – DNMT1 (human) enzyme inhibition; P26358; DNMT1 molecular beacon, Hinp1I cleavage, fluorescence; inhibition (reported as % activation of signal), % at 10 µM; hit rate 0.83% among 360,000; AID 588458
# NS3 helicase inh – inhibitors of Hepatitis C virus NS3 helicase | hit rate 0.56% among 290,000 | inhibition, % at 10.9 µM | NS3 helicase DNA unwinding, Cy5 molecular beacon fluorescence;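 active = inhibition above the mean of all tested compounds plus 3 SD, set per campaign, cut at about 35% in these data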;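 note: 0% = DMSO wells and 100% = thioflavine S control wells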
#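 Assay system: hepatitis C virus NS3 helicase domain fragment enzyme. Also added: annealed dual-labelled DNA beacon duplex, ATP-started. Timing: 1 h reaction at 25 °C, ATP-initiated. Technique: Cy5 fluorescence at 0 and 60 min, beacon hairpin quenching. Evaluation: % inhibition of unwinding. Replication: one well per compound.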
# NSD2 HMT inh – blocks human histone methyltransferase NSD2; hit rate 0.54% among 310,000; inhibition, % at 12.5 µM; AID 743445; O96028; NSD2 peptide methylation, AlphaScreen, 120 min
# Beacon interf DR – shows spectral interference in the DNMT1 beacon assay; shares compounds with DNMT1 inh; molecular beacon fluorescence, spectral interference counter-screen; IC50, µM; 200 tested, under 10 active; AID 602382; call rule not given here
# DNMT1 inh conf – confirmation of human DNMT1 inhibitors; inhibition, % at 10 µM; AID 602385; shares compounds with DNMT1 inh; DNMT1 molecular beacon HinP1I cleavage, fluorescence; hit rate 8% among 2,300;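 active = average inhibition of at least 30% in the single-concentration confirmation test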
# Beacon interf – counter-screen for DNMT1 inhibitors: spectral interference; shares compounds with DNMT1 inh; DNMT1 molecular beacon spectral interference counterscreen, fluorescence 485/520; activation (fluorescence interference), % at 10 µM; hit rate 1% among 2,300; AID 602387;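 active = activation of at least 30% at 10 µM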;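 note: DNMT1 catalytic domain with a HinP1I cleavage step and a FAM/dabcyl DNA beacon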
# * hit, by the source's call; / = no result shown. Cut-off read from the data, not from the text of the source, unless noted: active = inhibition above about 50%; inactive = the rest.
SMILES,CASP6 VEID inh,DNMT1 inh,NS3 helicase inh,NSD2 HMT inh,DNMT1 inh conf,Beacon interf,others
Cc1nnc(NC(=O)c2cc(-c3ccco3)nc3ccccc23)s1,53.1*,96.3*,/,6.0,18.3,1.1,
Cc1ccc(NC(=O)c2nc[nH]c2C(=O)NCCCCNC(=O)c2[nH]cnc2C(=O)Nc2ccc(C)cc2)cc1,6.2,88.8*,/,/,2.3,-3.6,
CCCC(=O)NC(c1ccc(Cl)cc1Cl)c1ccc2cccnc2c1O (stereo not drawn),-3.9,1.3,5.1,28.8,/,/,
O=C1ON=C(c2ccccc2)/C1=C/c1ccccc1,1.6,2.8,-4.1,0.5,/,/,
Cc1ccc(OCC(=O)Nc2nnc(S(=O)(=O)N3CCCCCC3)s2)cc1,-2.0,7.1,14.4,/,/,/,
O=C(Cn1cnnn1)OCC(=O)c1ccc(Cl)s1,/,58.3*,16.5,2.0,7.4,1.9,
CC(C)NC(=O)Nc1ccc2c(c1)C(=O)N(C)[C@H]1CC[C@H](CC(=O)Nc3ccccc3Cl)O[C@@H]1CO2,1.6,/,/,/,/,/,
COc1ccc2oc(=O)c(C(=O)NCc3cccnc3)cc2c1,/,51.2*,0.5,-0.2,1.9,1.4,
Cc1ccccc1-c1cnc2c(c1)C(=O)N([C@@H](C)CO)C[C@@H](C)[C@H](CN(C)Cc1cncnc1)O2,2.6,/,/,/,/,/,
COc1ccc(S(=O)(=O)N(C)C[C@H]2Oc3ccc(NS(=O)(=O)c4ccc(C)cc4)cc3C(=O)N([C@H](C)CO)C[C@H]2C)cc1,-1.1,/,/,/,/,/,
Cc1csc(NC(=O)c2cc(-c3ccco3)nc3ccccc23)n1,2.2,95.7*,26.2,5.4,12.2,-1.8,
O=C1Nc2ccc3c(c2C1=Cc1cc2c(cc1Br)OCO2)OCO3,-2.3,67.1*,/,0.7,1.2,0.8,
CCN(CC)C(=O)CSc1ncnc2c(-c3cccs3)nsc12,/,97.0*,4.2,-0.3,4.9,5.8,
Cc1ccc(F)cc1S(=O)(=O)N[C@H]1CCN(Cc2ccc(OC(C)C)cc2)C1,-5.0,/,/,/,/,/,
O=C(COC(=O)C1CC2C=CC1C2)NCc1ccco1 (stereo not drawn),/,89.3*,22.5,1.0,14.4,7.7,
Cc1ccc(C(=O)OCC(=O)NCc2ccco2)s1,14.8,57.9*,8.8,/,0.8,-0.9,
Cc1cc(C)cc(-n2nnnc2SCC(=O)N2CCOCC2)c1,/,78.9*,11.6,5.6,-0.4,3.6,
COc1cc(/C=C/C=C2/CC/C(=C/C=C/c3ccc(O)c(OC)c3)C2=O)ccc1O,52.5*,90.3*,/,0.5,27.4,0.5,Beacon interf DR=>99
CCOC(=O)N1CCN(C(=O)CSCC(=O)Nc2nc(-c3ccc(-c4ccccc4)cc3)cs2)CC1,-1.1,22.9,-5.1,/,/,/,
Nc1nnc(SCC(=O)Nc2cccc(S(N)(=O)=O)c2)s1,-0.7,91.7*,-7.0,-0.4,3.5,3.5,
CCOc1cc2c(C#N)c(N(CC)CC)nc(N)c2c(N)n1,/,85.4*,/,/,6.1,6.5,
COc1ccc2cc3cc(C(=O)Nc4ccc5c(c4)OCO5)oc3nc2c1,/,60.2*,13.2,-1.4,1.0,-0.4,
O=C(Nc1nccs1)c1cc(-c2ccco2)nc2ccccc12,12.1,54.8*,17.7,2.5,16.1,-1.2,
C[C@H](CO)N1C[C@H](C)[C@H](CN(C)C(=O)Cc2cccnc2)Oc2ncc(/C=C/c3ccccc3)cc2C1=O,1.1,/,/,/,/,/,
CCc1ccc(/C=C/C(=O)c2cc(Br)ccc(=O)c2O)cc1,/,8.8,16.0,3.9,/,/,
SMILES,CASP6 VEID inh,DNMT1 inh,NS3 helicase inh,NSD2 HMT inh,DNMT1 inh conf,Beacon interf,others
O=C(OCc1cc(=O)n2c(n1)sc1ccccc12)c1ccc(O)cc1,3.4,56.2*,30.3,1.7,1.2,2.3,
O=C(NCC1CC1)[C@@H]1[C@@H](CO)[C@@H]2Cn3c(ccc(-c4cccc(F)c4)c3=O)[C@@H]2N1CC1CCOCC1,-0.5,/,/,/,/,/,
N#CC1=C(N)OC2=C(C(=O)CCC2)C1c1ccncc1 (stereo not drawn),/,75.0*,-14.6,-0.6,5.2,0.4,
CC(C)CSC1=NSC2=NC(=O)/C(=C\c3coc4ccccc4c3=O)C(=N)N12,/,3.1,32.6,11.7,/,/,
O=C(NCCO)Nc1ccc2nsnc2c1,0.1,-4.1,-11.4,1.0,/,/,
NS(=O)(=O)c1ccc(CNC(=O)/C=C/c2ccco2)cc1,35.7*,89.8*,28.0,41.7,9.2,8.9,
N#Cc1nnn(-c2ccc(Cl)cc2)c1N,/,90.3*,2.6,-0.7,0.1,1.1,
Cc1nn(C)c(C)c1NC(=O)CSc1nc(Cc2ccccc2)nc2c1cnn2-c1ccccc1,/,50.6*,-0.5,-0.8,1.2,-1.4,
CN(C)C(=O)C[C@@H]1CC[C@H](NC(=O)Nc2cccc(F)c2)[C@@H](CO)O1,-0.8,/,/,/,/,/,
Cc1cc(=O)oc2cc(NC(=O)c3cccc(F)c3)ccc12,-4.4,58.3*,5.6,1.8,0.3,-0.3,
C[C@@H]1CN([C@H](C)CO)S(=O)(=O)c2ccc(-c3cccc(F)c3)cc2O[C@@H]1CN(C)C,3.9,/,/,/,/,/,
Oc1[nH]c2ccccc2c1N=Nc1ccc(F)cc1,1.2,62.7*,-6.0,-0.2,31.1*,29.5,Beacon interf DR=20.4*
CN(C)CCCNC(=O)C[C@H]1CC[C@H](NS(=O)(=O)c2ccc(F)cc2)[C@@H](CO)O1,7.2,/,/,/,/,/,
O=C(O)Cc1c[nH]c2ccccc12,-1.3,-0.9,/,/,/,/,
C[C@H](CO)N1C[C@H](C)[C@@H](CN(C)C(=O)Nc2ccc3c(c2)OCO3)Oc2ccc(NS(C)(=O)=O)cc2C1=O,-0.2,/,/,/,/,/,
Cc1ccc(-c2cc(C(=O)NCc3ccco3)c3ccccc3n2)o1,/,91.9*,22.4,0.4,3.8,2.5,
Cc1cc(-n2c(C)cc(C(=O)CSc3ccccn3)c2C)no1,1.9,-3.0,/,0.8,/,/,
N#Cc1c(NC(=O)CSc2nnc(-c3ccco3)n2-c2ccccc2)sc2c1CCC2,/,67.1*,9.6,/,0.2,2.5,
O=C(NC(=S)Nc1cccc(S(=O)(=O)NC2=NCCC2)c1)c1cc(-c2ccco2)nc2ccccc12,5.9,11.1,29.2,0.8,/,/,
CCC1(C)NC(=O)N(CC(=O)Nc2sc3c(c2C(=O)OC)CCCCC3)C1=O (stereo not drawn),1.8,-6.5,-3.9,2.0,/,/,
CC1=CC2=NC(=O)/C(=C\c3ccc(-c4cccc(Cl)c4)o3)C(=N)N2O1,-1.6,27.5,5.1,-2.5,/,/,
CC(=O)c1ccc(N2CCN(C(=O)Cc3n[nH]c(=O)c4ccccc34)CC2)cc1,-1.1,66.0*,-0.8,0.9,1.1,1.2,
O=C(N/N=C/c1cc(Br)c(Br)o1)C(O)c1ccccc1 (stereo not drawn),40.1*,76.8*,26.0,14.5,3.3,2.4,
